OXTR agonist: agonists of human oxytocin receptor; P30559; CHO-OTR cells, Fluo-8 calcium fluorescence; normalized: DMSO 0%, oxytocin 100%; activation, % at 3 µM; 320,000 tested, 0.32% active;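 active means activation above the mean of all tested compounds plus 3 SD, cutoff set per screening run, cut at about 20% in these data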;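 further: peak over basal fluorescence ratio from a 100 s FLIPR kinetic read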
V1aR counter: V1a receptor agonism, counter-screen for OXTR agonists; P37288; CHO-V1R cells, Fluo-8 calcium fluorescence, agonist mode; 0% DMSO, 100% 3 nM vasopressin; AID 2797; activation, % at 3 µM; 320,000 tested, 0.25% active;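 active means activation above the mean activation of all tested compounds plus 3 SD, per screening run, cut at about 20% in these data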;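 further: signal is peak over basal fluorescence ratio across a 100 second FLIPR read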
Target sequence (P37288 whole entry, looked up): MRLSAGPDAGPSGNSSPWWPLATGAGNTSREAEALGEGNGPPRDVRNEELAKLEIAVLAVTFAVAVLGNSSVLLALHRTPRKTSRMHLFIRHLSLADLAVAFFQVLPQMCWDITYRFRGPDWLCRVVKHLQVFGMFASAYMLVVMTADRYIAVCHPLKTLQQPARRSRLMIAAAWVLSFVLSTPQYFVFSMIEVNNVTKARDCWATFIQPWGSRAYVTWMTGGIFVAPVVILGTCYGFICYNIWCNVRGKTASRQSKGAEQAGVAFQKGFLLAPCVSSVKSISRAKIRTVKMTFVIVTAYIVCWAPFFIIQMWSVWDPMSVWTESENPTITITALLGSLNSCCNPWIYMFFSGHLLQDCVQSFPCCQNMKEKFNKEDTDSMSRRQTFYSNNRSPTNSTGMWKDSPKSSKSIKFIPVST
CHRM4 antagonist: antagonists of human muscarinic M4 receptor (CHRM4). inhibition, % at 3 µM. 360,000 tested, 0.73% active. CHO-hM4 cells, ACh EC80, Fluo-8 calcium fluorescence. P08173;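 active means inhibition above its plate's cutoff, the mean inhibition of sample wells plus 3 SD, cut at about 27% in these data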;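 further: 0% = acetylcholine EC80 with DMSO and 100% = DMSO without agonist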
CHRM4 PAM: positive allosteric modulators of human muscarinic M4 receptor; 360,000 tested, 0.4% active; CHO-K1 hM4/Gqi5, Fluo-8 calcium fluorescence, ACh EC20; 0% = ACh EC20, 100% = maximal ACh; activation, % at 3 µM; P08173; AID 624126;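 active means activation above its plate's cutoff, the mean activation of sample wells plus 3 SD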
M4 ag: agonists of human muscarinic M4 receptor (CHRM4); CHO-K1 hM4/Gqi5, Fluo-8 calcium fluorescence; vehicle 0%, full acetylcholine response 100%; activation, % at 3 µM; 360,000 tested, 0.14% active; AID 624127;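 active means activation above the run mean over all test wells plus 3 SD, cut at about 32% in these data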;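 further: peak over basal fluorescence ratio per well then scaled between controls; 0% = DMSO wells and 100% = acetylcholine at EC100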
OXTR potentiator: human OXTR potentiation. P30559. CHO-OTR cells, Fluo-8 calcium fluorescence, potentiator mode; 0% = oxytocin EC15, 100% = EC100. activation, % at 3 µM. 320,000 tested, 0.061% active;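 active means activation above that plate's cutoff, the mean activation of tested compounds plus 3 SD, cut at about 6.6% in these data, passing the limit was not always enough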;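 further: 100% uses oxytocin at 75 nM as the full agonist control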
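Material: CHO-OTR cells, human receptor; compound dosing: single dose, 3.0 µM nominal final compound concentration; schedule: 6 min compound pre-incubation at room temperature, 100 s kinetic read; measured by: kinetic Fluo-8 calcium fluorescence; read-out basis: % activation vs EC15 and EC100 oxytocin; controls: EC15 oxytocin alone as 0%, 75 nM oxytocin as 100%; replicates: singlicate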
* = called active by the depositor; . = not tested or not shown. An excerpt weighted towards active compounds, which were near 1.5% of everything screened.

SMILES | OXTR agonist | V1aR counter | CHRM4 antagonist | CHRM4 PAM | M4 ag | OXTR potentiator
Cc1cc(C)c2nc(N(CCCN(C)C)C(=O)C3=COCCO3)sc2c1 | 3 | 0 | 1 | 3 | 8 | -7
COc1ccc(N(C(=O)c2snc(C(N)=O)c2N)C(C(=O)NCc2ccccc2)c2ccc(O)cc2)cc1 (stereo unspecified) | . | . | -1 | -3 | 6 | .
CC1(C(=O)Nc2cccc3c2CCCC3)CCN1C(=O)c1cccc(F)c1 (stereo unspecified) | . | . | -19 | 2 | 1 | .
CC(C)/C=C1\CC/C(=C\c2ccc(N(C)C)cc2)C1=O | 69* | 59* | 25 | -17 | 24 | -17
Oc1ccccc1/C=N/Nc1nc2ccccc2o1 | 0 | 1 | -17 | -5 | 2 | -6
COC(=O)c1c(NC(=S)NC(=O)c2ccco2)sc2c1CCCC2 | 1 | 1 | -2 | 33* | 0 | -7
COc1cc(CC2C(=O)OCC2C(=O)c2ccc3c(c2)OCO3)cc(OC)c1OC (stereo unspecified) | . | . | -1 | 3 | 2 | .
OCCNCC(O)Cn1c2ccccc2c2ccccc21 (stereo unspecified) | 1 | 0 | 0 | 5 | 2 | -10
CCN(CCn1cccn1)Cc1c(C(=O)N2CCCCCCC2)nc2ccc(Cl)cn12 | -1 | 1 | 8 | -5 | 1 | -5
CC(OC(=O)c1ccc2ncsc2c1)C(=O)Nc1cccc(Cl)c1 (stereo unspecified) | 0 | 1 | 13 | -6 | 3 | -5
Cc1[nH]c2ccc3c(ncn3CCC#N)c2c1C | 1 | 1 | 31* | 14 | 1 | 3
O=C(NCc1ccco1)c1ccc2c(=O)n(Cc3ccco3)c(SCC(=O)N3CCCC3)nc2c1 | -1 | -2 | 42* | -30 | -3 | -4
CC(=O)c1ccc(N2CCN(CC(O)COC(c3ccccc3)c3ccccc3C)CC2)cc1 (stereo unspecified) | 1 | 5 | 81* | -23 | 12 | -9
Cc1nnc(NC(=O)c2sc3nc(-c4cccs4)cc(C(F)(F)F)c3c2N)s1 | 98* | 44* | 7 | -12 | 34* | -13
COC(=O)c1c(NC(=O)C2=COCCO2)sc(C)c1C | -2 | -2 | 7 | 25* | 0 | -6
Cc1ccc2nc(SCCC#N)nc(C)c2c1 | -2 | 1 | 2 | 0 | 0 | -2
O=C(Nc1ccc(Cl)cc1)Nc1nnc(CSCc2ccccc2)s1 | 1 | 1 | 4 | 29* | 3 | -7
O=c1oc2c(CN3CCCCC3)c(O)ccc2c2c1CCCC2 | 0 | -1 | 35* | -14 | 0 | 0
COC(c1ccccc1)c1nnc(CCC(=O)N2CCCCCCC2)o1 (stereo unspecified) | 0 | 1 | -18 | 18* | 3 | -3
CC1CCN(C(=S)c2cn(Cc3cccc(F)c3)c3ccccc23)CC1 | -2 | 0 | -5 | 2 | -1 | -18
COC(=O)C1(C(=O)OC)c2ccccc2CN(S(=O)(=O)c2ccc(C)cc2)C1CC(C)=O (stereo unspecified) | . | . | -19 | 6 | 2 | .
CCOc1cc(CNCc2ccccc2)ccc1OCc1ccc(Cl)cc1 | 26* | 28* | 28* | -15 | 34* | -20
Cc1sc2ncnc(NS(=O)(=O)c3ccc(Cl)cc3)c2c1C | 4 | 6 | -5 | 6 | 3 | -7
COc1ccc([C@H]2CC(=O)C=C(c3ccc(CNC(=O)OC(C)(C)C)cc3)C2)cc1 | 9 | 7 | 28* | -14 | 25 | -11
Cc1c(C(c2cc3c(cc2Br)OCO3)c2c(C)n(C)n(-c3ccccc3)c2=O)c(=O)n(-c2ccccc2)n1C | 0 | 0 | 44* | -28 | -1 | -5
CCOC(=O)N1CCC(N2CCN(CCC(C)C)C(CCO)C2)CC1 (stereo unspecified) | 1 | 1 | 63* | -17 | 1 | -3

From PubChem BioAssay
